{"data": "Published values pooled from the literature", "organism": "Staphylococcus aureus", "note": "Protocols differ between the studies behind these lines."}
{"SMILES": "N#C/C(=C\\c1ccc(O)c(O)c1)C(=O)NCc1ccccc1", "assay": "microbial growth", "system": "NCTC8325", "quantity": "MIC", "result": "> 30 µM"}
{"SMILES": "O=C(O)CN1C(=O)/C(=C/c2ccc(-c3ccc(N(c4ccccc4)c4ccccc4)cc3)c3ccccc23)SC1=S", "assay": "microbial killing, broth dilution", "system": "ATCC25923", "quantity": "MBC", "result": "> 1000 µg/mL"}
{"SMILES": "CCCCCCCCCCCCCC(O)CC(O)CO (stereo not shown)", "assay": "microbial growth, broth dilution", "system": "ATCC33591 MRSA", "conditions": "drug-resistant strain", "quantity": "IC50", "result": "8.26 µg/mL"}
{"SMILES": "COc1ccc2nc(-n3nc(C(C)C)c4c3-c3ccccc3C4=O)sc2c1", "assay": "microbial growth, well diffusion", "system": "NCIM5021", "conditions": "1000 µg/mL", "quantity": "inhibition zone", "result": "11 mm"}
{"SMILES": "CC(C)c1cccc(=O)c(O)c1", "assay": "microbial growth, broth dilution", "system": "ATCC29213", "quantity": "MIC80", "result": "66.7 µM"}
{"SMILES": "O=C(O)CN1C(=O)/C(=C/c2ccc(-c3ccc(N(c4ccccc4)c4ccccc4)cc3)c3ccccc23)NC1=S", "assay": "microbial killing, broth dilution", "system": "ATCC6538", "quantity": "MBC", "result": "> 1000 µg/mL"}
{"SMILES": "O=C(N[C@H](CO)[C@H](O)c1ccc([N+](=O)[O-])cc1)C(Cl)Cl", "assay": "microbial growth", "system": "ATCC700699", "quantity": "MIC90", "result": "62.5 µg/mL"}
{"SMILES": "C#CCCCCCCCCC=CCC(O)CC(O)CO (stereo not shown)", "assay": "microbial growth, broth dilution", "system": "ATCC33591 MRSA", "conditions": "drug-resistant strain", "quantity": "IC50", "result": "> 200 µg/mL"}
{"SMILES": "CN[C@H](CC(C)C)C(=O)N[C@H]1C(=O)N[C@@H](CC(N)=O)C(=O)N[C@H]2C(=O)N[C@H]3C(=O)N[C@H](C(=O)N[C@H](C(=O)O)c4cc(O)cc(O)c4-c4cc3ccc4O)[C@H](O)c3ccc(c(Cl)c3)Oc3cc2cc(c3O[C@@H]2O[C@H](CO)[C@@H](O)[C@H](O)[C@H]2O[C@H]2C[C@](C)(N)[C@H](O)[C@H](C)O2)Oc2ccc(cc2Cl)[C@H]1O", "assay": "microbial growth, disc diffusion", "system": "ATCC29213", "conditions": "62.5 µg/disc, 24 h", "quantity": "inhibition zone", "result": "18 mm"}
{"SMILES": "O=C1NC(=S)S/C1=C\\c1c2ccccc2c(-c2ccc(N(c3ccccc3)c3ccccc3)cc2)c2ccccc12", "assay": "microbial killing, broth dilution", "system": "ATCC6538", "quantity": "MBC", "result": "> 1000 µg/mL"}
{"SMILES": "C#CCCCCCCCCCCCC(O)CC(O)CO (stereo not shown)", "assay": "microbial growth, broth dilution", "system": "ATCC29213", "quantity": "IC50", "result": "3.26 µg/mL"}
{"SMILES": "CN1CCC(CNc2ccc3ncc(-c4cccc(OC(F)(F)F)c4)n3n2)CC1", "assay": "microbial growth", "system": "NCTC8325", "quantity": "MIC", "result": "> 30 µM"}
{"SMILES": "Cc1ccc2nc(-n3nc(C)c4c3-c3ccccc3C4=O)sc2c1", "assay": "microbial growth, well diffusion", "system": "NCIM5021", "conditions": "125 µg/mL", "quantity": "inhibition zone", "result": "11 mm"}
{"SMILES": "O=C1NC(=S)S/C1=C\\c1ccc(-c2ccc(N(c3ccccc3)c3ccccc3)cc2)cc1", "assay": "microbial killing, broth dilution", "system": "ATCC25923", "quantity": "MBC", "result": "1000 µg/mL"}
{"SMILES": "Cc1nn(-c2nc3ccccc3s2)c2c1C(=O)c1ccccc1-2", "assay": "microbial growth, well diffusion", "system": "NCIM5021", "conditions": "250 µg/mL", "quantity": "inhibition zone", "result": "10 mm"}
{"SMILES": "C=CC(=O)Nc1cccc(Sc2nc(Nc3ccc(N4CCN(C)CC4)cc3)ncc2Cl)c1", "assay": "microbial growth", "system": "NCTC8325", "quantity": "MIC", "result": "> 30 µM"}
{"SMILES": "Cc1ccc2nc(-c3ccncc3)[nH]c2c1", "assay": "microbial growth, broth dilution", "system": "ATCC29213 MSSA", "quantity": "MIC", "result": "64 µg/mL"}
{"SMILES": "O=C(N/N=C/c1ccc([N+](=O)[O-])o1)c1ccc(O)cc1", "assay": "microbial growth", "system": "ATCC700699", "quantity": "MIC90", "result": "15.6 µg/mL"}
{"SMILES": "Cc1cc2c(F)c(Oc3ncnn4cc(OC[C@@H](C)O)c(C)c34)ccc2[nH]1", "assay": "microbial growth", "system": "NCTC8325", "quantity": "MIC", "result": "> 30 µM"}
{"SMILES": "CC(C(=O)O)N1C2=NC(c3ccc(Cl)cc3)c3c([nH]c(=O)[nH]c3=O)N2NC1(C)c1ccccc1O (stereo not shown)", "assay": "microbial growth", "system": "ATCC25923", "conditions": "10 µg/mL, 24 h", "quantity": "inhibition zone", "result": "14 mm"}
{"SMILES": "Cc1cc(Nc2cc(CN3CCOCC3)c3nc(C)c(Cc4ccc(Cl)cc4F)n3n2)n[nH]1", "assay": "microbial growth", "system": "NCTC8325", "quantity": "MIC", "result": "30 µM"}
{"SMILES": "CC1(c2ccccc2O)Nn2c(nc(-c3ccc(Cl)cc3)c(C#N)c2=O)N1C(Cc1c[nH]c2ccccc12)C(=O)O (stereo not shown)", "assay": "microbial growth", "system": "ATCC25923", "conditions": "15 µg/mL, 24 h", "quantity": "inhibition zone", "result": "35 mm"}
{"SMILES": "O=C(O)CN1C(=O)/C(=C/c2ccc(-c3ccc(N(c4ccccc4)c4ccccc4)cc3)cc2)SC1=S", "assay": "microbial killing, broth dilution", "system": "ATCC43300", "quantity": "MBC", "result": "7.8 µg/mL"}
{"SMILES": "CC[C@H](C)[C@H](NC(=O)OCC1c2ccccc2-c2ccccc21)C(=O)Sc1cccccc1=O", "assay": "microbial growth, broth dilution", "system": "ATCC29213", "quantity": "MIC80", "result": "> 100 µM"}
{"SMILES": "O=C1NC(=S)S/C1=C\\c1ccc(-c2ccc(N(c3ccccc3)c3ccccc3)cc2)c2ccccc12", "assay": "microbial killing, broth dilution", "system": "ATCC25923", "quantity": "MBC", "result": "> 1000 µg/mL"}
{"SMILES": "O=C(Sc1cccccc1=O)c1cccc(C(F)(F)F)c1", "assay": "microbial growth, broth dilution", "system": "ATCC29213", "quantity": "MIC80", "result": "> 100 µM"}
{"SMILES": "CNC(=O)c1cc(Oc2ccc(NC(=O)Nc3ccc(Oc4ccccc4)cc3)cc2)ccn1", "assay": "microbial growth", "system": "NCTC8325", "quantity": "MIC", "result": "> 100 µM"}
{"SMILES": "CC(C)Cc1nn(-c2nc3ccc(Br)cc3s2)c2c1C(=O)c1ccccc1-2", "assay": "microbial growth, well diffusion", "system": "NCIM5021", "conditions": "250 µg/mL", "quantity": "inhibition zone", "result": "11 mm"}
{"SMILES": "CC1(C)S[C@@H]2[C@H](NC(=O)[C@H](N)c3ccccc3)C(=O)N2[C@H]1C(=O)O", "assay": "microbial growth, agar dilution", "system": "ATCC29213", "conditions": "26.93 µM", "quantity": "inhibition", "result": "100%"}
{"SMILES": "CC(C)Cc1nn(-c2nc3ccc(Cl)cc3s2)c2c1C(=O)c1ccccc1-2", "assay": "microbial growth, well diffusion", "system": "NCIM5021", "conditions": "500 µg/mL", "quantity": "inhibition zone", "result": "11 mm"}
{"SMILES": "O=C(O)CN1C(=O)/C(=C/c2c3ccccc3c(-c3ccc(N(c4ccccc4)c4ccccc4)cc3)c3ccccc23)NC1=S", "assay": "microbial killing, broth dilution", "system": "ATCC43300", "quantity": "MBC", "result": "> 1000 µg/mL"}
{"SMILES": "CC(C)c1nn(-c2nc3ccc(Br)cc3s2)c2c1C(=O)c1ccccc1-2", "assay": "microbial growth, well diffusion", "system": "NCIM5021", "conditions": "1000 µg/mL", "quantity": "inhibition zone", "result": "12 mm"}
{"SMILES": "CCn1c(-c2nonc2N)nc2c(C#CC(C)(C)O)ncc(OC[C@H]3CCCNC3)c21", "assay": "microbial growth", "system": "NCTC8325", "quantity": "MIC", "result": "> 30 µM"}
{"SMILES": "CC(C)c1nn(-c2nc3ccc(Cl)cc3s2)c2c1C(=O)c1ccccc1-2", "assay": "microbial growth, well diffusion", "system": "NCIM5021", "conditions": "1000 µg/mL", "quantity": "inhibition zone", "result": "12 mm"}
{"SMILES": "O=C(Cc1ccccc1)Sc1cccccc1=O", "assay": "microbial growth, broth dilution", "system": "ATCC29213", "quantity": "MIC80", "result": "> 100 µM"}
{"SMILES": "Cc1cc(Nc2cc(N3CCN(C)CC3)nc(/C=C/c3ccccc3)n2)n[nH]1", "assay": "microbial growth", "system": "NCTC8325", "quantity": "MIC", "result": "> 30 µM"}
{"SMILES": "Cc1ccc2nc(-n3nc(C(C)C)c4c3-c3ccccc3C4=O)sc2c1", "assay": "microbial growth, well diffusion", "system": "NCIM5021", "conditions": "1000 µg/mL", "quantity": "inhibition zone", "result": "14 mm"}
